Source: ChEMBL document CHEMBL1121456, “Metabolic depropargylation and its relationship to aldehyde dehydrogenase inhibition in vivo” (1980)

What was measured:
[1] = organism: Rattus norvegicus; experiment: The enzymatic formation of propionaldehyde from compound on inhibition with rat liver microsomes in the presence of an NADPH (untreated with phenobarbital (PB)); type: functional
Outline: (§1)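 Liver microsomes (100000g pellet, KCl-washed) from PB-treated or naive rats, equivalent to 500 mg liver per flask. Incubated 30 min at 37 °C with 3 mM compound, pH 7.4 phosphate, NADP+ 2.0 mM, glucose 6-phosphate 2.5 mM, G6PDH, MgCl2, nicotinamide, and 30 mM semicarbazide. Six flasks were pooled, acidified with HClO4, and propiolaldehyde read by head-space GC from 3–5 determinations.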

[2] = organism: Rattus norvegicus; experiment: Blood AcH level of compound was measured in rats which are treated with phenobarbital (PB); type: functional
Outline: (§2)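 Male Sprague–Dawley rats kept 8 days on water (untreated) or 0.1% sodium phenobarbital solution (PB-treated), then fasted overnight. Test agent given at 1.25 mmol/kg ip 2 h before sacrifice, with ethanol at 2.0 g/kg ip 1 h later; saline controls. Cardiac blood was collected into 5 mM sodium azide and frozen, then acetaldehyde was read by head-space GC. Mean ± SE.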

[3] = organism: Rattus norvegicus; experiment: T/C value of compound was measured in rats which are untreated with phenobarbital (PB); type: functional
Outline: (§3)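 Rats were given water (untreated) or 0.1% sodium phenobarbital drinking solution (PB-treated) for 8 days, then fasted overnight. Agent 1.25 mmol/kg ip, then ethanol 2.0 g/kg ip 1 h later; killed 1 h after ethanol. Blood acetaldehyde by head-space GC. The value is treated/saline-control blood acetaldehyde within the same pretreatment group.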

[4] = organism: Rattus norvegicus; experiment: Blood AcH level of compound was measured in rats which are untreated with phenobarbital (PB); type: functional; outline: as §2
[5] = organism: Rattus norvegicus; experiment: T/C value of compound was measured in rats which are treated with phenobarbital (PB); type: functional; outline: as §3
[6] = organism: Rattus norvegicus; experiment: The enzymatic formation of propionaldehyde from compound on inhibition with rat liver microsomes in the presence of an NADPH (treated with phenobarbital (PB)); type: functional; outline: as §1
[7] = biological target: T1, Aldehyde dehydrogenase 1A1 (Rattus norvegicus) (UniProt P51647); experiment: Percent inhibition of the enzyme […] was measured in rats which are treated with phenobarbital (PB); settings: concentration not given here
T1 sequence (whole entry): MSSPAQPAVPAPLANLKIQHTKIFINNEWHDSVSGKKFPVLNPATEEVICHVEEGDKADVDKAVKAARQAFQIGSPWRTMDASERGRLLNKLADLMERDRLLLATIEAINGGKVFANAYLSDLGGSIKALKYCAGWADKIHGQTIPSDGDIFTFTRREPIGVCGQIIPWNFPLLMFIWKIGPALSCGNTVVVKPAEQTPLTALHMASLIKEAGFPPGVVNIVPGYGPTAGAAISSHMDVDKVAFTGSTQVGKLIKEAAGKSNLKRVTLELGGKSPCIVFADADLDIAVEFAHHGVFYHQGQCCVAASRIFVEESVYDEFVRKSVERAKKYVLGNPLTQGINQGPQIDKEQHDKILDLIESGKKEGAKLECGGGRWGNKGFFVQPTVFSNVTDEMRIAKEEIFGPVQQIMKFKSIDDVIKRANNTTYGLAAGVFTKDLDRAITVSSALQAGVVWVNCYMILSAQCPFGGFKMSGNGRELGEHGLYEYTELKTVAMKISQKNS
Outline: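 Male Sprague–Dawley rats pretreated 8 days with 0.1% sodium phenobarbital in drinking water, then fasted overnight. They received 1.25 mmol/kg ip 2 h before sacrifice and ethanol 2.0 g/kg ip at 1 h. Liver mitochondrial low-Km aldehyde dehydrogenase activity (nmol acetaldehyde oxidized/min/mg protein, Lowry protein) was compared with saline controls as % inhibition.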

| Compound | Propioaldehyde generated [1] [µmol] | Blood AcH [2] [µM] | T/C [3] | Blood AcH [4] [µM] | T/C [5] | Propioaldehyde generated [6] [µmol] | inhibition [7] [%] |
| --- | --- | --- | --- | --- | --- | --- | --- |
| C#CCNCc1ccccc1 [N-BENZYLPROPARGYLAMINE] | 0.2 | 382 | 18.3 | 203 | 50.3 | 1.16 | – |
| C#CCN(C)Cc1ccccc1 [PARGYLINE] | 0.61 | 247 | 20.2 | 224 | 32.5 | 2.58 | – |
| C#CCOC | – | – | 0.95 | 10.6 | 1.1 | 0.05 | – |
| C#CC(OC)OC | – | 24.1 | 0.95 | 10.6 | 3.17 | 0.05 | 44 |
| C#CCOC(C)(C)C | – | 13.5 | 1.77 | 19.6 | 1.78 | 0.22 | – |
| C#CCN(CC#C)CC#C | 0.25 | 144 | 1.4 | 15.4 | 19 | 3.5 | – |
